Test results taken from ChEMBL document CHEMBL1145339, “N1-Benzoyl-N2-[1-(1-naphthyl)ethyl]-trans-1,2-diaminocyclohexanes: Development of 4-chlorophenylcarboxamide (calhex 231) as a new calcium sensing receptor ligand demonstrating potent calcilytic activity” (J Med Chem, 2006).
pIC50: −log10 of the molar value. Calls of active or inactive are those of the source. No cut-off for these calls is given here.

These compounds were tested against T1, Extracellular calcium-sensing receptor (Rattus norvegicus) (UniProt P48442) (assay: Activity at rat CaSR in CHO cells assessed as inhibition of calcium ion-induced [3H]inositol phosphate accumulation at 10 uM).
T1 sequence (whole entry): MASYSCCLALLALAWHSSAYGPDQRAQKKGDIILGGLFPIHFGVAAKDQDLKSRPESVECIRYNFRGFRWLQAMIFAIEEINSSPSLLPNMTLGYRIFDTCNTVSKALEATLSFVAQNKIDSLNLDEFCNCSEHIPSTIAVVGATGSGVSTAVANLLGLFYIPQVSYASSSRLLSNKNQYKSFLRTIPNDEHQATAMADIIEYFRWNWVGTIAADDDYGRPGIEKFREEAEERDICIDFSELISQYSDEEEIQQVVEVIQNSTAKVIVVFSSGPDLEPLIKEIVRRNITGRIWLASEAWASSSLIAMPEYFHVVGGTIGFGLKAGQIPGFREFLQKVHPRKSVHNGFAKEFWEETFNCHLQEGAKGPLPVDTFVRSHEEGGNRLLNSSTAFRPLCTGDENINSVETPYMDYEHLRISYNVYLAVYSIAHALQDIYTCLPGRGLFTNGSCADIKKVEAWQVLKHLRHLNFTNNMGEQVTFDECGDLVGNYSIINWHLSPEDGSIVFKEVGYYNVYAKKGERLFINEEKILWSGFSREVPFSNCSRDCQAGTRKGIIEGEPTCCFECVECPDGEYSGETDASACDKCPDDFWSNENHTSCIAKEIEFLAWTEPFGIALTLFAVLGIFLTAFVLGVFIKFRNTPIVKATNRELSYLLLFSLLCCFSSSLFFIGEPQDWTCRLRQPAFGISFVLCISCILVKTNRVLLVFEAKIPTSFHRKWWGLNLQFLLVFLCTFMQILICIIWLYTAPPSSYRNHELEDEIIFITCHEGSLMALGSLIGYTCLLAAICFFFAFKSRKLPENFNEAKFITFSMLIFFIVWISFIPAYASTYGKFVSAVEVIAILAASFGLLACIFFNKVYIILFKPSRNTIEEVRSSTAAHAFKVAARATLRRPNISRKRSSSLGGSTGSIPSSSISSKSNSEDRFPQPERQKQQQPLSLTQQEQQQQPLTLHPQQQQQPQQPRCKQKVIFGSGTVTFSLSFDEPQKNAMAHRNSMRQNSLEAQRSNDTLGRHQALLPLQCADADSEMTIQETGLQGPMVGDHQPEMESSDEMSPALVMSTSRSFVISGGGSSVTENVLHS
Assay type: functional, cell-based
Method in brief: (§1)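 CHO cells stably transfected with rat CaSR, grown in basal Ham's F-12 (0.3 mM Ca2+, 0.6 mM Mg2+). Overnight labelling with myo-[3H]inositol (0.5 µCi/mL). Cells washed, then 15 min at 37°C in basal medium with 10 mM LiCl, then 30 min at 37°C with 9 mM Ca2+ plus compound (10 mM ethanol stock diluted in medium). Reaction stopped with HClO4; [3H]IP isolated by ion exchange.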
Work on `CC(C)(Cc1ccc2ccccc2c1)NC[C@@H](O)COc1cccc(Cl)c1C#N` yielded an inhibition of 87%. `C[C@@H](N[C@H]1CCCC[C@@H]1NC(=O)c1ccc(OC(F)(F)F)cc1)c1cccc2ccccc12` gave an inhibition of 100%. `C[C@@H](N[C@H]1CCCC[C@@H]1NS(=O)(=O)c1ccc(OC(F)(F)F)cc1)c1cccc2ccccc12` gave an inhibition of 90%. With `C[C@@H](N[C@@H]1CCCC[C@H]1NC(=O)c1ccc(OC(F)(F)F)cc1)c1cccc2ccccc12` the inhibition was 95%. In the case of `COc1ccc(S(=O)(=O)N[C@@H]2CCCC[C@H]2NC(C)c2cccc3ccccc23)cc1` (some centres undefined), the inhibition was 62%. With `CC(N[C@@H]1CCCC[C@H]1NS(=O)(=O)c1ccc(C(F)(F)F)cc1)c1cccc2ccccc12` (some centres undefined) the inhibition was 75%. With `CC(N[C@@H]1CCCC[C@H]1NS(=O)(=O)c1ccc(Cl)cc1)c1cccc2ccccc12` (some centres undefined) the inhibition was 73%. Work on `C[C@@H](N[C@@H]1CCCC[C@H]1NS(=O)(=O)c1ccc(OC(F)(F)F)cc1)c1cccc2ccccc12` yielded an inhibition of 32%. `C[C@H](N[C@@H]1CCCC[C@H]1NC(=O)c1ccc(OC(F)(F)F)cc1)c1cccc2ccccc12` was tested, and the inhibition was 22%. For `C[C@H](N[C@@H]1CCCC[C@H]1NS(=O)(=O)c1ccc(OC(F)(F)F)cc1)c1cccc2ccccc12`, the inhibition was “inactive”. `C[C@H](N[C@H]1CCCC[C@@H]1NC(=O)c1ccc(OC(F)(F)F)cc1)c1cccc2ccccc12` was tested, and the inhibition was “inactive”. With `C[C@H](N[C@H]1CCCC[C@@H]1NS(=O)(=O)c1ccc(OC(F)(F)F)cc1)c1cccc2ccccc12` the inhibition was 20%. In the case of `CC(N[C@@H]1CCCC[C@H]1NS(=O)(=O)c1ccc(OC(F)(F)F)cc1)c1cccc2ccccc12` (relative stereo), the inhibition was 78%. Work on `CC(N[C@@H]1CCCC[C@H]1NC(=O)c1ccc(OC(F)(F)F)cc1)c1cccc2ccccc12` (relative stereo) yielded an inhibition of 95%. For `CC(N[C@@H]1CCCC[C@H]1NC(=O)Oc1ccccc1)c1cccc2ccccc12` (relative stereo), the inhibition was 1%. For `CC(N[C@@H]1CCCC[C@H]1NC(=O)c1ccc(Cl)c(Cl)c1)c1cccc2ccccc12` (relative stereo), the inhibition was 103%. `CC(N[C@@H]1CCCC[C@H]1NC(=O)c1ccc(Cl)cc1)c1cccc2ccccc12` (relative stereo) gave an inhibition of 106%. `CC(N[C@@H]1CCCC[C@H]1NC(=O)c1ccccc1)c1cccc2ccccc12` (relative stereo) was tested, and the inhibition was 78%. `CC(N[C@@H]1CCCC[C@H]1NC(=O)c1ccccc1Cl)c1cccc2ccccc12` (relative stereo) gave an inhibition of 68%. `CC(N[C@@H]1CCCC[C@H]1NC(=O)c1ccccn1)c1cccc2ccccc12` (relative stereo) gave an inhibition of 76%. `CC(N[C@@H]1CCCC[C@H]1NS(=O)(=O)c1ccc(Cl)c(Cl)c1)c1cccc2ccccc12` (relative stereo) showed an inhibition of 60%. Compound `CC(N[C@@H]1CCCC[C@H]1NS(=O)(=O)c1ccc(Cl)c(Cl)c1Cl)c1cccc2ccccc12` (relative stereo) has an inhibition of 59%. `CC(N[C@@H]1CCCC[C@H]1NS(=O)(=O)c1ccc([N+](=O)[O-])cc1)c1ccc2ccccc2c1` (relative stereo) showed an inhibition of 20%. `CC(N[C@@H]1CCCC[C@H]1NS(=O)(=O)c1ccc([N+](=O)[O-])cc1)c1cccc2ccccc12` (relative stereo) was tested, and the inhibition was 56%. `CC(N[C@@H]1CCCC[C@H]1NS(=O)(=O)c1cccc(C(F)(F)F)c1)c1cccc2ccccc12` (relative stereo) showed an inhibition of 44%. For `CC(N[C@@H]1CCCC[C@H]1NS(=O)(=O)c1cccc(Cl)c1)c1cccc2ccccc12` (relative stereo), the inhibition was 60%. Work on `CC(N[C@H]1CCCC[C@@H]1NS(=O)(=O)c1ccc([N+](=O)[O-])cc1)c1ccc(-c2ccccc2)cc1` (relative stereo) yielded an inhibition of 7%. With `COc1ccc(OC)c(S(=O)(=O)N[C@@H]2CCCC[C@H]2NC(C)c2cccc3ccccc23)c1` (relative stereo) the inhibition was 0%. `O=[N+]([O-])c1ccc(S(=O)(=O)N[C@@H]2CCCC[C@H]2NCc2cccc3ccccc23)cc1` (relative stereo) gave an inhibition of 6%.

Each compound was assayed against T1, Extracellular calcium-sensing receptor (Rattus norvegicus) (assay: Activity at rat CaSR in CHO cells assessed as inhibition of calcium ion-induced [3H]inositol phosphate accumulation at 1 uM).
Assay type: functional, cell-based
Method in brief: as §1
In the case of `CC(C)(Cc1ccc2ccccc2c1)NC[C@@H](O)COc1cccc(Cl)c1C#N`, the inhibition was 77%. For `COc1ccc(S(=O)(=O)N[C@@H]2CCCC[C@H]2NC(C)c2cccc3ccccc23)cc1` (some centres undefined), the inhibition was 12%. Work on `CC(N[C@@H]1CCCC[C@H]1NS(=O)(=O)c1ccc(OC(F)(F)F)cc1)c1cccc2ccccc12` (relative stereo) yielded an inhibition of 8%. In the case of `CC(N[C@@H]1CCCC[C@H]1NC(=O)c1ccc(OC(F)(F)F)cc1)c1cccc2ccccc12` (relative stereo), the inhibition was 50%. `CC(N[C@@H]1CCCC[C@H]1NC(=O)c1cc2ccccc2[nH]1)c1cccc2ccccc12` (relative stereo) showed an inhibition of 33%. Work on `CC(N[C@@H]1CCCC[C@H]1NC(=O)c1ccc(Cl)c(Cl)c1)c1cccc2ccccc12` (relative stereo) yielded an inhibition of 82%. Work on `CC(N[C@@H]1CCCC[C@H]1NC(=O)c1ccc(Cl)cc1)c1cccc2ccccc12` (relative stereo) yielded an inhibition of 90%. Work on `CC(N[C@@H]1CCCC[C@H]1NC(=O)c1ccccc1)c1cccc2ccccc12` (relative stereo) yielded an inhibition of 33%. Work on `CC(N[C@@H]1CCCC[C@H]1NC(=O)c1ccccc1C(F)(F)F)c1cccc2ccccc12` (relative stereo) yielded an inhibition of 36%. With `CC(N[C@@H]1CCCC[C@H]1NC(=O)c1ccccc1Cl)c1cccc2ccccc12` (relative stereo) the inhibition was 19%. In the case of `CC(N[C@@H]1CCCC[C@H]1NC(=O)c1ccccn1)c1cccc2ccccc12` (relative stereo), the inhibition was 35%. For `CC(N[C@@H]1CCCC[C@H]1NS(=O)(=O)c1ccc([N+](=O)[O-])cc1)c1ccc2ccccc2c1` (relative stereo), the inhibition was 1%. `O=[N+]([O-])c1ccc(S(=O)(=O)N[C@@H]2CCCC[C@H]2NCc2cccc3ccccc23)cc1` (relative stereo) showed an inhibition of 1%.

The compounds below were run against T2, Extracellular calcium-sensing receptor (Rattus norvegicus, UniProt P48442) (assay: Activity at rat CaSR in CHO cells assessed as inhibition of calcium ion-induced [3H]inositol phosphate accumulation).
T2 sequence (P48442 whole entry): T1 sequence (whole entry)
Assay type: functional, cell-based
Method in brief: as §1
For `CC(C)(Cc1ccc2ccccc2c1)NC[C@@H](O)COc1cccc(Cl)c1C#N`, the pIC50 was 6.34. `C[C@@H](N[C@H]1CCCC[C@@H]1NC(=O)c1ccc(OC(F)(F)F)cc1)c1cccc2ccccc12` gave a pIC50 of 6.60. `C[C@@H](N[C@H]1CCCC[C@@H]1NS(=O)(=O)c1ccc(OC(F)(F)F)cc1)c1cccc2ccccc12` was tested, and the pIC50 was 5.59. For `C[C@@H](N[C@@H]1CCCC[C@H]1NC(=O)c1ccc(OC(F)(F)F)cc1)c1cccc2ccccc12`, the pIC50 was 5.77. `COc1ccc(S(=O)(=O)N[C@@H]2CCCC[C@H]2NC(C)c2cccc3ccccc23)cc1` (some centres undefined) was tested, and the pIC50 was 5.10. `CC(N[C@@H]1CCCC[C@H]1NS(=O)(=O)c1ccc(OC(F)(F)F)cc1)c1cccc2ccccc12` (relative stereo) was tested, and the pIC50 was 5.27. `CC(N[C@@H]1CCCC[C@H]1NC(=O)c1ccc(OC(F)(F)F)cc1)c1cccc2ccccc12` (relative stereo) showed a pIC50 of 6.05.
